According to ChEMBL document CHEMBL1133696, “Development of a lead inhibitor for the A16V+S108T mutant of dihydrofolate reductase from the cycloguanil-resistant strain (T9/94) of Plasmodium falciparum” (J Med Chem, 2000):

Tests used:
Plasmodium falciparum [1] = experiment: Inhibition of Plasmodium falciparum T9/94 mutant; type: functional, organism-based
Summary of the method: (§1)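 Parasites kept in human erythrocytes in RPMI 1640 with 25 mM HEPES pH 7.4, 0.2% NaHCO3, gentamicin and 10% human serum, at 37 °C under 3% CO2. Clones used were TM4/8.2 (wild-type DHFR) and T9/94 RC17 (A16V+S108T). Drug dilutions were made from DMSO stocks, final DMSO 0.1%, and added to a 1.5% cell suspension at 1-2% parasitemia. After 24 h, 0.25 µCi [3H]-hypoxanthine was added for a further 18-24 h, then scintillation counting. IC50 taken from a sigmoidal curve.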

[2] = target: Bifunctional dihydrofolate reductase-thymidylate synthase (Plasmodium falciparum K1) (UniProt P13922); experiment: Evaluated for activity of compound relative to Cycloguanil
[3] = target: T1, Bifunctional dihydrofolate reductase-thymidylate synthase (Plasmodium falciparum K1, UniProt P13922, A16V/S108T); experiment: Evaluated for inhibition constant (Ki mut) against A16V+S108T Mutant dihydrofolate reductase of Plasmodium falciparum
Plasmodium falciparum [4] = experiment: (§2) Growth inhibition (IC50) against Plasmodium falciparum wild-type TM4/8.2; type: functional, organism-based
Summary of the method: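 TM4/8.2 clone (wild-type DHFR) grown in human erythrocytes, RPMI 1640 with 25 mM HEPES pH 7.4, 0.2% NaHCO3, gentamicin, 10% human serum, 37 °C, 3% CO2. Drug from DMSO (final 0.1%), 1.5% cell suspension at 1-2% parasitemia; [3H]-hypoxanthine added after 24 h, a further 18-24 h incubation. IC50 from sigmoidal incorporation-versus-concentration curve.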

[5] = target: Bifunctional dihydrofolate reductase-thymidylate synthase (Plasmodium falciparum K1) (UniProt P13922); experiment: Ratio of inhibitory constant of mutant by wild-type DHFRs of Plasmodium falciparum
[6] = target: Bifunctional dihydrofolate reductase-thymidylate synthase (Plasmodium falciparum K1) (UniProt P13922); experiment: Selectivity ratio of growth inhibition against Plasmodium falciparum TM4/8.2(wild-type) and T9/94(mutant); type: functional
[7] = target: Bifunctional dihydrofolate reductase-thymidylate synthase (Plasmodium falciparum K1) (UniProt P13922); experiment: Evaluated for activity of relative to Cycloguanil
[8] = target: T1, Bifunctional dihydrofolate reductase-thymidylate synthase; experiment: Inhibition constant (Ki mut) against A16V+S108T Mutant DHFRs of Plasmodium falciparum
Plasmodium falciparum [9] = experiment: Growth inhibition IC50 against Plasmodium falciparum mutant T9/94; type: functional, organism-based; summary of the method: as §1
[10] = Selectivity ratio of growth inhibition values of wild-type (TM4/8.2) and mutant (T9/94) clones of Plasmodium falciparum
Summary of the method: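 Clones TM4/8.2 (wild-type DHFR) and T9/94 RC17 (A16V+S108T) grown in human erythrocytes in RPMI 1640 with 25 mM HEPES pH 7.4 and 10% human serum, 37 °C, 3% CO2. 1.5% cell suspension at 1-2% parasitemia with drug in 0.1% DMSO final for 24 h, then [3H]-hypoxanthine 18-24 h. IC50 taken from sigmoidal curves; ratio is T9/94 IC50 over TM4 IC50.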

Plasmodium falciparum [11] = experiment: as §2; type: functional, organism-based; summary of the method: as §1; remark: listed apart in the source

Sequence of Bifunctional dihydrofolate reductase-thymidylate synthase (Plasmodium falciparum K1) (P13922 whole entry, looked up): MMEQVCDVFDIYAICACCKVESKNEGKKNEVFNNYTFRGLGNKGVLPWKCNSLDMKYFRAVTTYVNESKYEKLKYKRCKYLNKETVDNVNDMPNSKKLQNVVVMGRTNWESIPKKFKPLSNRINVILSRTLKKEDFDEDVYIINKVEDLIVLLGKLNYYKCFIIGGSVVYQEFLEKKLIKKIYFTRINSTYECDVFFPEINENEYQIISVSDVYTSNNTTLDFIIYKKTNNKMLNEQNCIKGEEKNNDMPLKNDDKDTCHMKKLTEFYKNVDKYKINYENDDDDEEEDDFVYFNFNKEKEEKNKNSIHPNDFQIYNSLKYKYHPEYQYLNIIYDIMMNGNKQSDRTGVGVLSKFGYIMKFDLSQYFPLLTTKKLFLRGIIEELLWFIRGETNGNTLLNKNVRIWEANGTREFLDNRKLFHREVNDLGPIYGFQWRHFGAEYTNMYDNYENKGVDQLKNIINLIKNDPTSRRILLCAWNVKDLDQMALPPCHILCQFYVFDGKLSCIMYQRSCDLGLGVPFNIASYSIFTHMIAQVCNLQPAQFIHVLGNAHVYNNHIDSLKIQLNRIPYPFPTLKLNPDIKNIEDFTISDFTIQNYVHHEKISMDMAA
T1 sequence (P13922 whole entry, looked up, stated change not applied): as the sequence (P13922 whole entry, looked up) above

SMILES | IC50 (Plasmodium falciparum [1]) [nM] | Relative activity [2] | Ki [3] [nM] | IC50 (Plasmodium falciparum [4]) [nM] | Ratio [5] | IC50 ratio [6] | Relative activity [7] | Ki [8] [nM] | IC50 (Plasmodium falciparum [9]) [nM] | IC50 ratio [10] | IC50 (Plasmodium falciparum [11]) [nM]
NC1=NC(c2ccccc2)N(c2cccc(Cl)c2)C(N)=N1 (stereo unspecified) | 24 | 0.008 | 10 | 455 | 0.9 | 0.05 | 7.8 | – | – | – | –
CC(C)C1N=C(N)N=C(N)N1c1ccc(Br)cc1 (stereo unspecified) | 725 | 0.9 | – | 638 | 40 | 1.14 | 20 | 1200 | – | – | –
CC1(C)N=C(N)N=C(N)N1c1ccc(Cl)c(Cl)c1 [CHLORCYCLOGUANIL] | – | 0.1 | – | 4 | 119 | 76.8 | 0.73 | 131 | 307 | – | –
Cc1ccc(N2C(N)=NC(N)=NC2C(C)C)cc1 (stereo unspecified) | 3450 | 1.11 | – | 8220 | 8.7 | 0.42 | 111 | 1460 | – | – | –
CC1(C)N=C(N)N=C(N)N1c1cccc(Cl)c1 | 298 | – | – | 60 | – | – | – | – | – | – | –
NC1=NC(c2ccccc2)N(c2ccc(Cl)c(Cl)c2)C(N)=N1 (stereo unspecified) | 29 | – | – | 40 | – | – | – | – | – | – | –
CCC1N=C(N)N=C(N)N1c1ccc(Br)cc1 (stereo unspecified) | 220 | 0.15 | – | 132 | 37 | 3.24 | 1.8 | 202 | – | – | –
Cc1ccc(N2C(N)=NC(N)=NC2c2ccccc2)cc1 (stereo unspecified) | 39 | 0.13 | 170 | 136 | 22 | 0.29 | 5.1 | – | – | – | –
NC1=NC(c2ccccc2)N(c2ccc(Br)cc2)C(N)=N1 (stereo unspecified) | 180 | 0.07 | 90 | 47 | 31 | 3.86 | 1.9 | – | – | – | –
Cc1ccc(N2C(N)=NC(N)=NC2C)cc1 (stereo unspecified) | 464 | 0.14 | – | 462 | 7.9 | 1 | 15 | 185 | – | – | –
NC1=NC(c2ccccc2)N(c2ccc(Cl)cc2)C(N)=N1 (stereo unspecified) | 44 | 0.04 | 49 | 27 | – | – | 3 | – | – | – | –
CC1N=C(N)N=C(N)N1c1cccc(Cl)c1 (stereo unspecified) | 28 | – | – | – | – | – | – | – | – | – | –
Cc1ccc(N2C(N)=NC(N)=NC2(C)C)cc1 | 3620 | – | – | 65 | – | – | – | – | – | – | –
CC(C)(C)C1N=C(N)N=C(N)N1c1ccc(Cl)cc1 (stereo unspecified) | 2820 | 63 | – | 2910 | – | – | – | 82700 | – | – | –
CC1(C)N=C(N)N=C(N)N1c1ccc(F)cc1 | 1000 | 1.2 | – | 294 | 355 | 3.4 | 3 | 1630 | – | – | –
CCCC1N=C(N)N=C(N)N1c1ccc(C)cc1 (stereo unspecified) | 152 | 0.14 | – | 167 | 14 | 0.91 | 9.1 | 188 | – | – | –

SMILES | IC50 (Plasmodium falciparum [1]) [nM] | Relative activity [2] | Ki [3] [nM] | IC50 (Plasmodium falciparum [4]) [nM] | Ratio [5] | IC50 ratio [6] | Relative activity [7] | Ki [8] [nM] | IC50 (Plasmodium falciparum [9]) [nM] | IC50 ratio [10] | IC50 (Plasmodium falciparum [11]) [nM]
CC1N=C(N)N=C(N)N1c1ccc(Cl)cc1 (stereo unspecified) | 347 | 0.09 | – | 348 | 31 | 1 | 2.7 | 127 | – | – | –
CCCCC1N=C(N)N=C(N)N1c1ccc(Cl)cc1 (stereo unspecified) | 250 | 0.1 | 167 | 111 | 45 | – | 2.5 | – | – | 2.25 | –
CCC1N=C(N)N=C(N)N1c1ccc(C)cc1 (stereo unspecified) | 517 | 0.1 | – | 273 | 22 | 1.89 | 3.9 | 128 | – | – | –
CC(C)C1N=C(N)N=C(N)N1c1ccc(Cl)cc1 (stereo unspecified) | 2820 | 1.2 | – | 2910 | 25 | 0.97 | 40.3 | 1540 | – | – | –
CCC1N=C(N)N=C(N)N1c1ccc(Cl)cc1 (stereo unspecified) | 486 | 0.14 | – | 40 | 52 | 12.2 | 2.4 | 189 | – | – | –
CC1N=C(N)N=C(N)N1c1ccc(Br)cc1 (stereo unspecified) | 277 | 0.15 | – | 132 | 35 | 2.1 | 3.8 | 202 | – | – | –
NC1=NCN(c2ccc(Cl)cc2)C(N)=N1 | 313 | 0.5 | 646 | 952 | 26 | 0.33 | 16 | – | – | – | –
NC1=NCN(c2ccc(F)cc2)C(N)=N1 | 312 | 0.4 | – | 9660 | 1.7 | 0.03 | 180 | 469 | – | – | –
CC1(C)N=C(N)N=C(N)N1c1ccc(Cl)cc1 [CYCLOGUANIL] | 2430 | 1 | – | – | 876 | 60.8 | 1 | 1310 | – | – | 40
CCCC1N=C(N)N=C(N)N1c1ccc(Br)cc1 (stereo unspecified) | 250 | 0.1 | 127 | 63 | 49 | 3.97 | 1.7 | – | – | – | –
CC1(C)N=C(N)N=C(N)N1c1ccccc1 | 445 | 1.05 | – | 546 | 69 | 0.82 | 13 | 1380 | – | – | –
CC1N=C(N)N=C(N)N1c1ccc(Cl)c(Cl)c1 (stereo unspecified) | 19 | 0.014 | – | 35 | 12.7 | 0.54 | 0.9 | 17.8 | – | – | –
NC1=NCN(c2ccccc2)C(N)=N1 | 356 | 0.4 | – | 11600 | 1.8 | 0.03 | 220 | 585 | – | – | –
CCCC1N=C(N)N=C(N)N1c1ccc(Cl)cc1 (stereo unspecified) | 365 | 0.08 | 107 | 65 | 23 | 5.62 | 3.1 | – | – | – | –
CC1(C)N=C(N)N=C(N)N1c1ccc(Br)cc1 | 2760 | 1.5 | – | 31 | 1770 | 89 | 0.7 | 1950 | – | – | –
